# Experimental data from different studies.
# Compare with care: the assays were run in different laboratories.
# Target: Inhibitor of nuclear factor kappa-B kinase subunit alpha (CHUK, Homo sapiens, UniProt O15111)
# Residues used in one study (O15111 1-745): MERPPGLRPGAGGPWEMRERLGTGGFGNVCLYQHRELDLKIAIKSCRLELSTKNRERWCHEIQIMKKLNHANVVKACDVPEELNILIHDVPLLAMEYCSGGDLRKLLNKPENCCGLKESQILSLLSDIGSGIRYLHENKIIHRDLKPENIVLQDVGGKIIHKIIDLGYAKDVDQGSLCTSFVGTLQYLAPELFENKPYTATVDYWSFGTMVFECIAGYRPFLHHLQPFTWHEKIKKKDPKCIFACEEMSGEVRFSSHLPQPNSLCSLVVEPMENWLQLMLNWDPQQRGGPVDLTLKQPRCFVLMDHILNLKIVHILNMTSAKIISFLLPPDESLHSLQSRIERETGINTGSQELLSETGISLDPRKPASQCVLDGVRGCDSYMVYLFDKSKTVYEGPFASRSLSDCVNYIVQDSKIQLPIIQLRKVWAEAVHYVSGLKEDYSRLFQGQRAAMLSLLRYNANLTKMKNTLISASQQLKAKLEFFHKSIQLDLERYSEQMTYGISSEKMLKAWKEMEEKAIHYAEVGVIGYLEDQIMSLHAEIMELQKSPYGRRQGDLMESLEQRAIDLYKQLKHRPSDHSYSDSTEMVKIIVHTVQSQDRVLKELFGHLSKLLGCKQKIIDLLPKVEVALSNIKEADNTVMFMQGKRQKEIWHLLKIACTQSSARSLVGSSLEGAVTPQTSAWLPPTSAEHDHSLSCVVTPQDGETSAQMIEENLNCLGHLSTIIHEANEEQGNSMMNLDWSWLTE
SMILES,assay,setting,remaining binding [%]
O=C(NCCCN1CCOCC1)c1ccc(Nc2ncc(Cl)c(-c3ccc(Cl)s3)n2)cc1,"binding, competition with immobilised ligand",1 µM,51
C[C@@H]1CCN(c2nccc(-c3cnn4ncccc34)n2)C1,binding,1 µM,81
CCN1CCN(Cc2ccc(C(=O)Nc3ccc(C)c(Oc4ccc5c(c4)CC(=O)N5)c3)cc2C(F)(F)F)CC1,"binding, competition with immobilised ligand",1 µM,74
CCCOc1ccc([C@@H]2[C@@H](C(=O)O)[C@H](c3ccc4c(c3)OCO4)CN2CC(=O)Nc2c(CC)cccc2CC)cc1,"cell-free assay, competition with immobilised ligand",1 µM,86
CN(C)c1nccc(-c2cnc3ncccn23)n1,binding,1 µM,71
O=C(Nc1cnc(Oc2ccc(F)cc2)nc1)N1CCc2ncccc2[C@@H]1c1ccc(F)cc1,"cell-free assay, competition with immobilised ligand",1 µM,100
O=C(Nc1c[nH]nc1C(=O)NC1CCNCC1)c1cc(F)cc(F)c1,"binding, competition with immobilised ligand",1 µM,100
O=C(NC[C@@H]1[C@H]2CN(C(=O)OCc3cc(C(F)(F)F)cc(C(F)(F)F)c3)C[C@@H]12)c1ccc2[nH]nnc2c1,"cell-free assay, competition with immobilised ligand",1 µM,100
COc1cnc(Nc2cccc(S(N)(=O)=O)c2)nc1N1CCN(c2ccccc2)C(=O)C1,"binding, competition with immobilised ligand",1 µM,91
N#Cc1ccccc1CSc1nnc2c(n1)[nH]c1ccccc12,"binding, competition with immobilised ligand",10 µM,100
C[C@@]1(Cc2ccc(C#N)cc2)C(=O)N(c2cc(Cl)cc(Cl)c2)c2ncc(C(=O)NC3(c4nc(C5CCC5)no4)CC3)n21,"cell-free assay, competition with immobilised ligand",1 µM,100
O=C(NCCCN1CCOCC1)c1ccc(Nc2nccc(-c3cc4ccccc4s3)n2)cc1,"binding, competition with immobilised ligand",1 µM,12
CN(c1nccc(-c2cnn3ncccc23)n1)C1CC1,binding,1 µM,100
COc1ncc2cc3ccccc3nc2c1C#N,"cell-free assay, competition with immobilised ligand",5 µM,98
CN(C)c1nccc(-c2cnn3ncccc23)n1,binding,1 µM,81
C[C@@H](c1ccc(-n2cnc3c(N)ncnc32)cc1)N1CCc2nn(C)c(Cc3ccccc3)c2C1=O,"binding, competition with immobilised ligand",0.1 µM,80
COc1ccc2cc(OCC3(C(=O)O)CN(C(=O)c4ccc(F)cc4)C3)ccc2c1,"cell-free assay, competition with immobilised ligand",1 µM,100
N[C@@H]1CCN(c2nccc(-c3cnn4ncccc34)n2)C1,binding,1 µM,100
Cc1nccc(COC(=O)N2C[C@@H]3[C@@H](CNC(=O)c4ccc5[nH]nnc5c4)[C@@H]3C2)n1,"cell-free assay, competition with immobilised ligand",1 µM,100
COc1ccnn2ncc(-c3ccnc(N(C)C)n3)c12,binding,1 µM,71
O=C(c1ccc(Nc2ncc(Cl)c(-c3ccc(Cl)s3)n2)cc1)N1CCC(N2CCCC2)CC1,"binding, competition with immobilised ligand",1 µM,2.9
C[C@@H](c1cccc(C#N)c1)n1cc(Cl)cc(C(N)=O)c1=N,"cell-free assay, competition with immobilised ligand",1 µM,100
C[C@@H]1CN(c2ccc3ncc(-c4ccc5[nH]nc(C6CC6)c5c4)n3n2)C[C@H](C)O1,"binding, competition with immobilised ligand",0.5 µM,85
CN(C)c1ncc(F)c(-c2cnn3ncccc23)n1,binding,1 µM,70
COc1cc(-c2cn(C3CCc4ccccc4N(CC(F)(F)F)C3=O)nn2)ccc1-n1ccc(C)n1 (stereo not shown),"cell-free assay, competition with immobilised ligand",1 µM,98
